Read-outs that look alike come from different tables or passages of the source.
Columns and labels:
[1] = tested on: PfMDR1 mutant lines versus parental ABS parasites (Dd2-B2, FCB); assay: Drug susceptibility profiling of HHQ-resistant lines in ABS parasites; type: cell-based, Plasmodium falciparum; conditions: for changes in susceptibility: all three lines: PfMDR1^edF1072L, PfMDR1^selY290F; for susceptibility in GNF-Pf-5668-3C4D2 compared to PfMDR1^edF1072L: i.e. higher IC50 values; for fold increased susceptibility compared to wild-type Dd2-B2: GNF-Pf-5668-3C4D2 line (four pfmdr1 copies + F1072L (AB 69%))
[2] = tested on: P. berghei ANKA MRA868 GAMs, Anopheles stephensi mosquitoes; assay: In vivo transmission-blocking effect; design: species or system P. berghei in CD-1 mice; conditions: mice given two doses 12 h apart: 100 mg/kg GNF compounds, 30 mg/kg DHA
[3] = tested on: 3D7 (drug-sensitive) ABS parasites; assay: Imaging-based asexual blood stage high-throughput assay; type: cell-based, Plasmodium falciparum; conditions: read-out: ABS IC50; drug-sensitive 3D7, 72 h
Procedure, shortened: (§1)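 Sorbitol-synchronized parasites were seeded at 2% parasitemia and 0.3% Hct and exposed to test compound for 72 h at 37°C in 5% O₂/5% CO₂/90% N₂. Cells were then permeabilized with 0.01% Triton X-100, 0.001% saponin and 5 mM EDTA, and stained with 0.5 μg/mL DAPI for at least 6 h at room temperature in the dark. Confocal imaging used 405 nm excitation. Parasites were counted from spot size and intensity. Two independent cultures.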

[4] = tested on: compound-exposed Pf GAMs in Anopheles stephensi mosquitoes; assay: Membrane-feeding assay with A. stephensi mosquitoes; type: in vivo, Plasmodium falciparum; conditions: for reduction in oocyst density per infected mosquito midgut: GAMs pre-treated at 3x late-stage IC50; for reduction in infection prevalence (percentage of infected mosquitoes): GAMs pre-treated at 3x late-stage IC50, 3 days, then 4 days without compound
Procedure, shortened: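 Day-12 gametocytes were treated 3 days at 1x or 3x their late-stage IC50, with compound refreshed daily, then held 4 days without compound. Controls were 0.25% DMSO and methylene blue at 3x. Stage V cultures (50% Hct, 0.01–0.16% parasitemia) were membrane-fed for 30 min to A. stephensi, kept at 26°C and 78% RH. Midguts were dissected on day 7–8, stained with mercurochrome and oocysts counted blind. Prevalence is the percentage of mosquitoes with at least one oocyst.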

[5] = tested on: female gametes from stage V GAMs; assay: Dual gamete formation assay, female gamete formation; type: cell-based, Plasmodium falciparum; conditions: for IC50: Plasmodium falciparum, 24 h
[6] = tested on: NITD609-R^Dd2 clone #2 (PfATP4 mutant line); assay: Imaging-based asexual blood stage high-throughput assay; type: cell-based, Plasmodium falciparum; conditions: read-out: ABS IC50, 72 h
Procedure, shortened: as §1

male GAM exflagellation = assay: Male GAM exflagellation of GAM cultures used for membrane feeding; type: cell-based, Plasmodium falciparum; conditions: GAM cultures exposed at 3x late-stage IC50
[7] = tested on: NF54^Pfs16 early-stage GAMs; assay: Luciferase-based early-stage gametocyte inhibition assay; type: cell-based, Plasmodium falciparum; conditions: in words
Procedure, shortened: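 Gametocytes on day 1 of gametocytogenesis were set at 10% parasitemia and 0.5% Hct. They were kept in medium with 50 mM N-acetyl-D-glucosamine, refreshed daily. Compound was added at 0.4% DMSO final. Controls were DMSO (0% inhibition) and 5 μM puromycin (100% inhibition). After 72 h at 37°C in 5% O₂/5% CO₂/90% N₂, Steadylite was added, followed by 60 min lysis at room temperature and a luminescence read. Potency used serial dilutions up to 40 μM, three per log, on two independent occasions.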

[8] = tested on: male gametes from stage V GAMs; assay: Dual gamete formation assay, male gamete formation; type: cell-based, Plasmodium falciparum; conditions: for IC50: Plasmodium falciparum, 24 h
[9] = tested on: NF54^Pfs16 late-stage GAMs; assay: Image-based late-stage gametocyte inhibition assay; type: cell-based, Plasmodium falciparum; conditions: in words
Procedure, shortened: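 Day-8 stage IV gametocytes were MACS-purified and set at 10% parasitemia and 0.1% Hct, with 0.4% DMSO final. They were incubated 72 h at 37°C in 5% O₂/5% CO₂/90% N₂, then stained overnight with MitoTracker Red CM-H₂XRos. Confocal imaging counted viable mature gametocytes per imaged area; 5 μM puromycin was the control. Screening used 2 μM in triplicate. Potency used serial dilutions up to 40 μM, three per log, on two independent occasions.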

[10] = tested on: Dd2 (multidrug-resistant) ABS parasites; assay: Imaging-based asexual blood stage high-throughput assay; type: cell-based, Plasmodium falciparum; conditions: read-out: ABS IC50; multidrug-resistant Dd2, 72 h
[11] = tested on: HEK293 human embryonic kidney cell line; assay: HEK293 cytotoxicity; type: cell-based; conditions: at 40 μM, 72 h
Procedure, shortened: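 Cells were grown in DMEM with 10% fetal calf serum and seeded at 2,000 cells/well, then left overnight at 37°C in 5% CO₂ to adhere. Test compound was added as a serial dilution with a maximum of 40 μM, at 0.4% DMSO final, for 72 h. Medium was then replaced with serum-free DMEM containing 44 μM resazurin for 4–6 h. Fluorescence was read at 530/595 nm. Two biological replicates.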

[12] = tested on: cultured P. berghei liver-stage parasites; conditions: cited from earlier work
[13] = tested on: P. berghei ANKA MRA868 ABS parasites; assay: 4-day Peters test; type: in vivo, P. berghei in CD-1 mice; conditions: 4 doses, 96 h post infection
Procedure, shortened: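 Female CD-1 mice (5 weeks old, 22–25 g; four per group) were infected intraperitoneally with 1x10⁶ parasites. The test compound was given intraperitoneally at 2, 24, 48 and 72 h after infection, in 20% DMSO in water. Controls were solvent only and DHA at 30 mg/kg. Parasitemia was read by microscopy at 96 h. Groups were randomized and blinded. The 100 mg/kg groups were tested once.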

Dd2-B2 late rings = assay: Hb endocytosis by Western blot; type: cell-based, Plasmodium falciparum; conditions: 5′ the IC50 for 5 h, normalized to DMSO control
Procedure, shortened: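 Sorbitol-synchronized parasites were exposed to test compound at 5x IC50 for 5 h, starting at the late ring stage. Lysates were blotted to nitrocellulose and probed overnight at 4°C with rabbit anti-human Hb (1:5,000) and anti-β-actin (1:2,000). Detection was by ECL. Hb band intensities were normalized to β-actin and compared with untreated controls. Repeated on 3–4 independent occasions.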

[14] = tested on: PfMDR1^selY290F parasites; assay: Heme fractionation assay; type: cell-based, Plasmodium falciparum; conditions: MQ with increasing concentrations; LMF at 1–2′ IC50
Procedure, shortened: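 Early ring-stage, sorbitol-synchronized parasites were exposed to test compound at 0.1, 0.25, 0.5, 1 and 2x the ABS IC50. Heme species were fractionated and normalized to the number of cells analyzed, counted by flow cytometry of an aliquot. Significance was tested by two-tailed t-tests.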

Dd2-B2 parasites = assay: Heme fractionation assay; type: cell-based, Plasmodium falciparum; conditions: for heme fractionation effect compared to untreated controls: 0.1 to 2′ IC50
[15] = PfMDR1^selY290F (GNF-Pf-5660-2B6H1)

CCN(CC)CCCC(C)Nc1ccnc2cc(Cl)ccc12 (stereo not shown) [CQ, chloroquine]
changes in susceptibility ([1]; PfMDR1^edS1075I): no changes

C[C@H]1[C@@H](O)O[C@@H]2O[C@@]3(C)CC[C@H]4[C@H](C)CC[C@@H]1[C@@]24OO3 [DHA, dihydroartemisinin, reference compound]
fold increased susceptibility versus Dd2-B2 ([1]; all three mutations (F1072L, S1075I, Y290F)): ~ 1.6 fold
reduction in oocyst burden [2]: 75%
reduction in the number of infected mosquitoes [2]: 65%

CC(C)(C)c1ccc(O)c(CNC2CCCCC2)c1 [GNF-Pf-5310]
IC50 [3]: < 0.025 µM
reduction in oocyst density per infected mosquito midgut [4]: 73%
reduction in infection prevalence (percentage of infected mosquitoes) [4]: no reduction
activity on female gamete formation ([5]; in words): no activity
IC50 [6]: < 0.025 µM
reduction in male GAM exflagellation rates (male GAM exflagellation): no effect
early-stage gametocytocidal activity [7]: potent
activity on male gametes / exflagellation ([8]; in words): no activity
late-stage gametocytocidal activity [9]: potent
IC50 [10]: < 0.025 µM
inhibition of HEK293 cells [11]: < 50%

COc1ccc(C2CC(=O)C3=C(C2)NC(C)=C(C(=O)OC(C)C)C3c2ccccc2C)cc1OC (stereo not shown) [GNF-Pf-5640]
fold increase in IC50 compared to parental Dd2-B2 ([1]; GNF-Pf-5640-selected clone 2C4C3, PfMDR1 S1075I): 77 fold
fold increase in IC50 compared to parental Dd2-B2 ([1]; GNF-Pf-5640-selected clone 3H9C7, PfMDR1 Y290F): 79 fold
IC50 [3]: < 0.025 µM
IC50 [6]: < 0.025 µM
activity against liver-stage parasites [12]: inactive
early-stage gametocytocidal activity [7]: potent
late-stage gametocytocidal activity [9]: potent
IC50 [10]: < 0.025 µM
inhibition of HEK293 cells [11]: < 50%

CCCOC(=O)C1=C(C)NC2=C(C(=O)CC(c3ccc(OC)c(OC)c3)C2)C1c1ccccc1F (stereo not shown) [GNF-Pf-5668]
fold increase in IC50 compared to parental Dd2-B2 ([1]; GNF-Pf-5668-selected clone 3C4D2, PfMDR1 F1072L (AB 67%)): 37 fold
IC50 [3]: < 0.025 µM
reduction in oocyst density per infected mosquito midgut [4]: 95–99%
reduction in infection prevalence (percentage of infected mosquitoes) [4]: 57%
IC50 [6]: < 0.025 µM
activity against liver-stage parasites [12]: inactive
reduction in male GAM exflagellation rates (male GAM exflagellation): 70%
early-stage gametocytocidal activity [7]: potent
reduction of parasitemia compared to vehicle-treated mice ([13]; 70 mg/kg intraperitoneal): 43%
reduction of parasitemia compared to vehicle-treated mice ([13]; 100 mg/kg intraperitoneal): 91%
reduction in oocyst burden [2]: No effect
reduction in the number of infected mosquitoes [2]: No effect
late-stage gametocytocidal activity [9]: potent
IC50 [10]: < 0.025 µM
inhibition of HEK293 cells [11]: < 50%

CCCCN(CCCC)CC(O)c1cc(Cl)cc2c1-c1ccc(Cl)cc1/C2=C/c1ccc(Cl)cc1 (stereo not shown) [LMF, Lumefantrine]
fold higher susceptibility versus Dd2-B2 ([1]; PfMDR1^edF1072L): 3.1 fold
fold increased susceptibility versus Dd2-B2 ([1]; PfMDR1^edS1075I): unchanged
fold higher susceptibility versus Dd2-B2 [1, 15]: 1.9 fold
susceptibility in GNF-Pf-5668-3C4D2 compared to PfMDR1^edF1072L [1]: decreased susceptibility
reduction of Hb levels within parasites (Dd2-B2 late rings): no significant changes
Hz and total heme iron levels [14]: reduction
heme fractionation effect compared to untreated controls (Dd2-B2 parasites): little or no effect

OC(c1cc(C(F)(F)F)nc2c(C(F)(F)F)cccc12)C1CCCCN1 (stereo not shown) [MQ, mefloquine]
fold increased susceptibility compared to wild-type Dd2-B2 [1]: 1.4 fold
fold higher susceptibility versus Dd2-B2 ([1]; PfMDR1^edF1072L): 3.6 fold
fold increased susceptibility versus Dd2-B2 ([1]; PfMDR1^edS1075I): 1.4 fold
fold higher susceptibility versus Dd2-B2 [1, 15]: 2.0 fold
susceptibility in GNF-Pf-5668-3C4D2 compared to PfMDR1^edF1072L [1]: decreased susceptibility
reduction of Hb levels within parasites (Dd2-B2 late rings): no significant changes
Hz and total heme iron levels [14]: reductions
heme fractionation effect compared to untreated controls (Dd2-B2 parasites): little or no effect
fold decrease in Hz levels (Dd2-B2 parasites; 2′ the IC50): 1.6 fold

CN(C)c1ccc2nc3ccc(=[N+](C)C)cc-3sc2c1 [Methylene Blue, methylene blue]
transmission-blocking activity ([4]; positive control at 3′ the GAM IC50, in words): maximal
IC50 ([5]; read-out: Mean IC50 (lower 95% CI - upper 95% CI) Female carry-over): 0.162 µM
IC50 ([5]; read-out: Mean IC50 (lower 95% CI - upper 95% CI) Female wash-out): 0.846 µM
IC50 ([8]; read-out: Mean IC50 (lower 95% CI - upper 95% CI) Male carry-over): 0.0615 µM
IC50 ([8]; read-out: Mean IC50 (lower 95% CI - upper 95% CI) Male wash-out): 0.147 µM

C=C[C@H]1C[N@@]2CC[C@H]1C[C@H]2[C@H](O)c1ccnc2ccc(OC)cc12 [QN, quinine]
fold increased susceptibility compared to wild-type Dd2-B2 [1]: 1.7 fold
fold higher susceptibility versus Dd2-B2 ([1]; PfMDR1^edF1072L): 3.6 fold
fold increased susceptibility versus Dd2-B2 ([1]; PfMDR1^edS1075I): 5.1 fold
fold higher susceptibility versus Dd2-B2 [1, 15]: 3.7 fold
susceptibility in GNF-Pf-5668-3C4D2 compared to PfMDR1^edF1072L [1]: decreased susceptibility

CC1(C)N=C(N)N=C(N)N1OCCCOc1cc(Cl)c(Cl)cc1Cl [WR99210]
reduction of Hb levels within parasites (Dd2-B2 late rings): no significant changes

CCNCc1cc(Nc2ccnc3cc(Cl)ccc23)ccc1O [md-ADQ, md-amodiaquine]
changes in susceptibility ([1]; PfMDR1^edS1075I): no changes

CCNCCCC(C)Nc1ccnc2cc(Cl)ccc12 (stereo not shown) [md-CQ, monodesethyl-CQ]
changes in susceptibility ([1]; PfMDR1^edS1075I): no changes

Clc1ccc2c(N3CCN(CCCN4CCN(c5ccnc6cc(Cl)ccc56)CC4)CC3)ccnc2c1 [piperaquine]
changes in susceptibility ([1]; PfMDR1^edS1075I): no changes

ferroquine
changes in susceptibility ([1]; PfMDR1^edS1075I): no changes

From PMC5708124 (Nature microbiology, 2017)
